Activity calls are given as the source filed them. The calls are words filed in the database; no cut-off is given here.
Key:
[1] = Drug metabolism in human liver microsomes at 1 uM incubated for 15 mins at 37 degC; format: ADME; details: read-out: Drug metabolism
Summary of the method: (§1)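 Compound at 1 μM incubated 15 min at 37 °C with human or rat liver microsomes; read-out is percent metabolized.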

[2] = Drug metabolism in rat liver microsomes at 1 uM incubated for 15 mins at 37 degC; format: ADME; details: read-out: Drug metabolism; summary of the method: as §1
[3] = target: T1, cAMP and cAMP-inhibited cGMP 3',5'-cyclic phosphodiesterase 10A (Rattus norvegicus, UniProt Q9QYJ6); test: Inhibition of 6-His-tagged rat recombinant PDE10A expressed in Sf9 cells using [3H]cAMP incubated for 60 mins by scintillation proximity assay
T1 sequence (Q9QYJ6 whole entry): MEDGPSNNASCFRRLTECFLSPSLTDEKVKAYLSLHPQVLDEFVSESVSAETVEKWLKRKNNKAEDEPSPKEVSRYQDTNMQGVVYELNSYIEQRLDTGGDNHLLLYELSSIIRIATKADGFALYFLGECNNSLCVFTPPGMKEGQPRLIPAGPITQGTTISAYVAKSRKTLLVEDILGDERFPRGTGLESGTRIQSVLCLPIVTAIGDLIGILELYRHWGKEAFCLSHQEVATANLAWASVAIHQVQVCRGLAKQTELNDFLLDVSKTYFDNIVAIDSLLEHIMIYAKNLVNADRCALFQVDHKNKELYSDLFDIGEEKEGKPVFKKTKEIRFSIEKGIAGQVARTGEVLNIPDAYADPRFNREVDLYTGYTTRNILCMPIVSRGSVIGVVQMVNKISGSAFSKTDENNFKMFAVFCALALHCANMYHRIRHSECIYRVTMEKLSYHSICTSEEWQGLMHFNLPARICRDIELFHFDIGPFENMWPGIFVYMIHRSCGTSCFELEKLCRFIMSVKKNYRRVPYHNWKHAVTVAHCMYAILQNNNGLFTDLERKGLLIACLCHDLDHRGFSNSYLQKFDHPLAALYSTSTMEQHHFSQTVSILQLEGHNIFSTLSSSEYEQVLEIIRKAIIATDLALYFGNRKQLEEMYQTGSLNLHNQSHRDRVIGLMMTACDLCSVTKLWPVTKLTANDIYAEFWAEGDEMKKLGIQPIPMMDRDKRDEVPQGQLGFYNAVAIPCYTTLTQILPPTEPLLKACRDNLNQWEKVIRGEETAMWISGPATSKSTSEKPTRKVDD

[4] = Ratio of drug level in brain to plasma of Sprague-Dawley rat at 10 mg/kg, sc after 1 hr; format: ADME, organism-based; parameters: dose 10 mg/kg, route subcutaneous; details: read-out: BPR
Summary of the method: (§2)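 Fed male Sprague-Dawley rats, n = 2 per time point, given 10 mg/kg s.c. in 20% HPβCD at pH 3.5−4. Brain and plasma levels taken 1 h after dosing; brain-to-plasma ratio computed from these.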

[5] = Unbound fraction in Sprague-Dawley rat brain homogenates at 10 mg/kg, sc after 5 hrs at 37 degC by rapid equilibrium dialysis; format: ADME, organism-based; parameters: dose 10 mg/kg, route subcutaneous; details: brain homogenate
Summary of the method: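 Unbound fraction measured in rat brain homogenate by rapid equilibrium dialysis, 5 h incubation at 37 °C.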

[6] = Drug level in Sprague-Dawley rat brain homogenates at 10 mg/kg, sc after 1 hr; format: ADME, organism-based; parameters: dose 10 mg/kg, route subcutaneous; details: read-out: Drug uptake; summary of the method: as §2
Rattus norvegicus [7] = test: In vivo PDE2 occupancy in Wistar rat assessed as inhibition of specific binding of [3H]-4-((1-(5-butoxypyridin-3-yl)-4-methyl-[1,2,4]triazolo[4,3-a]quinoxalin-8-yl)methyl)morpholine radiotracer and pre-treated with 2.5 mg/kg, sc PDE10 inhibitor MP10; format: functional; details: route subcutaneous
Rattus norvegicus [8] = test: In vivo PDE2 occupancy in Wistar rat assessed as inhibition of specific binding of [3H]-4-((1-(5-butoxypyridin-3-yl)-4-methyl-[1,2,4]triazolo[4,3-a]quinoxalin-8-yl)methyl)morpholine radiotracer up to 10 mg/kg, po and pre-treated with 2.5 mg/kg, sc PDE10 inhibitor MP10; format: functional, organism-based

metabolised at 0.25 h, 1 µM [1] | metabolised at 0.25 h, 1 µM [2] | IC50 [3] | Kp at 1 h [4] | fraction unbound at 5 h [5] | concentration at 1 h [6] | SMILES | ED50 (Rattus norvegicus [7]) | Activity (Rattus norvegicus [8])
3% | 11% | 8.91 µM | – | – | – | Cc1nc2ccncc2n2c(-c3cc(OC(F)(F)F)ccc3Cl)nnc12 | – | –
34% | 98% | – | 0.69 | 0.026 | 807 ng/g | CCCCOc1ccc(Cl)c(-c2nnc3c(C)nc4ccncc4n23)c1 | – | –
12% | 77% | – | 1.1 | 0.1 | 370 ng/g | Cc1nc2ccncc2n2c(-c3cc(COCC(F)(F)F)ccc3Cl)nnc12 | 3.6 mg/kg | inactive
5% | 18% | 9.12 µM | 0.44 | 0.17 | 801 ng/g | COCCOc1ccc(Cl)c(-c2nnc3c(C)nc4ccncc4n23)c1 | – | –
78% | 98% | 3.89 µM | 0.98 | 0.1 | 895 ng/g | CCCOCc1ccc(Cl)c(-c2nnc3c(C)nc4ccncc4n23)c1 | – | –

From ChEMBL document CHEMBL3425427, “Pyrido[4,3-e][1,2,4]triazolo[4,3-a]pyrazines as Selective, Brain Penetrant Phosphodiesterase 2 (PDE2) Inhibitors” (ACS Med Chem Lett, 2015)
